From publication PMC4697833 (Bioorganic & medicinal chemistry, 2015)
Like-named read-outs stand apart in the source and are kept apart here.

Columns and labels:
[1] = tested on: CD34+CD38− TEX cells; experiment: Flow cytometry viability of CD34+CD38− TEX cells; assay type: cell-based; conditions: Homo sapiens, 12 h; for viability at 25 µM: read-out: cell viability of CD34+CD38− TEX cells
How it was run: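 TEX cells at 1 × 10⁶ cells/mL were dosed for 12 h at 37 °C, 20% O₂, 5% CO₂ (final DMSO 0.03% v/v). Test compound was given at 25, 15 or 2.5 µM; the doxorubicin reference at 2.5, 0.5 or 0.05 µM. Cells were stained for CD34/CD38 (10 min, 4 °C), then Annexin V-FITC/7-AAD (10 min, RT, dark). Over 5 × 10⁴ events were collected. Viable cells were double-negative. Values are mean ± S.D. of 3–5 biological replicates; unpaired t-test versus untreated.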

[2] = tested on: TEX cells; experiment: Methylcellulose clonal growth assay with TEX cells; assay type: cell-based, human; conditions: 11 d growth on methylcellulose
How it was run: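 TEX cells were suspended in methylcellulose medium with penicillin (100 I.U./mL) and streptomycin (100 µg/mL) at a final 1.2 × 10⁴ cells/mL, i.e. 6,000 cells/well. Test compound, diluted in TEX medium, or DMSO (0.05%, control) was added. Cells were plated as technical triplicates and grown 11 d at 37 °C, 5% CO₂. Two people counted colonies independently at 10X. Values are the mean of 3 biological replicates ± S.D., with unpaired t-tests against DMSO.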

[3] = tested on: murine AML cell line B117H (cytarabine-resistant); experiment: Murine cytotoxicity assay, B117H; assay type: cell-based; conditions: read-out: Growth inhibitory activity (IC50) B117H
How it was run: (§1)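 Murine AML lines were used: B117P and B140P from BXH-2 mice, which develop leukemia from an endogenous murine leukemia virus, and their counterparts B117H and B140H. Cells per well were 25,000 (B117P), 28,000 (B117H), 36,000 (B140P) and 44,000 (B140H) in 96-well format. IC50 values are mean ± S.D. from biological triplicate.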

[4] = tested on: U-87 MG (glioblastoma multiforme); experiment: Alamar blue cytotoxicity assay, U-87 MG; assay type: cell-based, human; conditions: read-out: Growth inhibitory activity (IC50) U-87 MG
[5] = Measured LogD7.4; assay type: physicochemical; conditions: pH 7.4
How it was run: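 LogD at pH 7.4 was determined experimentally by liquid-liquid distribution chromatography, run by a contract analytical lab. Each value is the average of two measurements. The assay's measurable range is 1–5 log units.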

[6] = tested on: TEX cells; experiment: Alamar blue cytotoxicity assay, TEX; assay type: cell-based, human; conditions: read-out: Growth inhibitory activity (IC50) TEX
How it was run: (§2)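 Suspension cells (CCRF-CEM; TEX in IMDM with L-glutamine, 15% FBS, SCF 20 ng/mL, IL-3 2 ng/mL, penicillin/streptomycin) were seeded at 10,000 cells/well 24 h before compound addition. Cultures were kept at 37 °C in humidified 5% CO₂. Viability was read with Alamar blue. IC50 is mean ± S.D. of n ≥ 3 biological replicates.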

[7] = tested on: murine AML cell line B117P; experiment: Murine cytotoxicity assay, B117P; assay type: cell-based; conditions: read-out: Growth inhibitory activity (IC50) B117P
How it was run: as §1

[8] = tested on: murine AML cell line B140P; experiment: Murine cytotoxicity assay, B140P; assay type: cell-based; conditions: read-out: Growth inhibitory activity (IC50) B140P
How it was run: as §1

[9] = tested on: DU-145 (prostate cancer); experiment: Alamar blue cytotoxicity assay, DU-145; assay type: cell-based, human
[10] = tested on: MCF-7 (breast adenocarcinoma); experiment: Alamar blue cytotoxicity assay, MCF-7; assay type: cell-based, human
How it was run: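 MCF-7 cells were grown in MEM with 10% FBS, bovine insulin 0.01 mg/mL, penicillin and streptomycin at 37 °C in 5% CO₂. They were detached with trypsin-EDTA or TrypLE and seeded at 5,000 cells/well 24 h before dosing. Readout was Alamar blue reduction. IC50 is mean ± S.D. from n ≥ 3 biological replicates.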

[11] = tested on: TEX cells; experiment: Intracellular ROS induction; assay type: cell-based, human; conditions: 30 min
How it was run: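 TEX cells were seeded at 5 × 10⁵ cells/mL and incubated overnight at 37 °C, 5% CO₂. They were then exposed to test compound at 25 or 100 µM, with H₂O₂ 100 µM as positive control. CellROX Green (5 µM final) was added at once, followed by 30 min at 37 °C. Cells were washed twice in FACS buffer and 5 × 10⁴ events recorded. Median fluorescence was normalized to untreated control. Runs were in quadruplicate (H₂O₂ triplicate); mean ± S.D.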

[12] = tested on: CCRF-CEM (acute lymphoblastic leukemia); experiment: Alamar blue cytotoxicity assay, CCRF-CEM; assay type: cell-based, human; conditions: read-out: Growth inhibitory activity (IC50) CCRF-CEM
How it was run: as §2

[13] = tested on: total bone marrow cell population; experiment: Flow cytometry viability of total bone marrow cells; assay type: cell-based, human
How it was run: (§3)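 Cells were plated at 1 × 10⁶ cells/mL with test compound (25 µM) or doxorubicin (0.5 µM) for 12 h (final DMSO 0.03%). Staining was CD34/CD38, then Annexin V/7-AAD, with over 5 × 10⁴ events. Viability is the unstained fraction, mean ± S.D. of n ≥ 3; unpaired t-tests.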

[14] = tested on: murine AML cell line B140H (cytarabine-resistant); experiment: Murine cytotoxicity assay, B140H; assay type: cell-based; conditions: read-out: Growth inhibitory activity (IC50) B140H
How it was run: as §1

[15] = tested on: GBM6 (glioblastoma multiforme); experiment: Alamar blue cytotoxicity assay, GBM6; assay type: cell-based, human
[16] = tested on: HL-60 (acute promyelocytic leukemia); experiment: Alamar blue cytotoxicity assay, HL-60; assay type: cell-based, human
[17] = tested on: NCI/ADR-RES (ovarian cancer; adriamycin-resistant); experiment: Alamar blue cytotoxicity assay, NCI/ADR-RES; assay type: cell-based, human; conditions: read-out: Growth inhibitory activity (IC50) NCI/ADR-RES; mean ± S.D.
How it was run: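 Adherent NCI/ADR-RES cells were seeded at 5,000 cells/well 24 h prior to compound treatment and kept at 37 °C, 5% CO₂. Growth was measured by Alamar blue. IC50 values are mean ± S.D. over n ≥ 3 biological replicates.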

[18] = tested on: CD34+CD38− BM cells; experiment: Flow cytometry viability of CD34+CD38− bone marrow cells; assay type: cell-based, human; conditions: 0.5 µM, 12 hr
How it was run: as §3

[19] = tested on: NCI/ADR-RES (ovarian cancer; adriamycin-resistant); conditions: read-out: IC50 NCI/ADR-RES, previously reported; cited from earlier work
[20] = 15 µM, N.D. = clonal growth not detected
[21] = Homo sapiens, DU-145, read-out: Growth inhibitory activity (IC50) DU-145
[22] = Homo sapiens, MCF7, read-out: Growth inhibitory activity (IC50) MCF-7
[23] = Homo sapiens, GBM6, read-out: Growth inhibitory activity (IC50) GBM6
[24] = Homo sapiens, HL-60, read-out: Growth inhibitory activity (IC50) HL-60
[25] = read-out: Growth inhibitory activity (IC50) DU-145, mean ± S.D.
[26] = read-out: Growth inhibitory activity (IC50) MCF-7, mean ± S.D.
[27] = read-out: Growth inhibitory activity (IC50) GBM6, mean ± S.D.
[28] = read-out: Growth inhibitory activity (IC50) HL-60, mean ± S.D.

Compound: C=C1C(=O)O[C@@H]2/C=C(\C)CC/C=C(\C)CC[C@@H]12 [CTL, Costunolide]
- viability at 25 µM [1]: 1 to 10%
- Colonies (mean number ± S.D.) ([2]; 2.5 µM): 6.9 ± 3.6
- Colonies (mean number ± S.D.) [2, 20]: 5.6 ± 4.7
- IC50 ([3]; Mus musculus): 4.8 ± 0.7 µM
- IC50 ([4]; Homo sapiens, U-87 MG): 9.6 ± 0.8 µM
- chromatographic logD [5]: 2.9
- IC50 ([6]; Homo sapiens, 48 h): 4.9 ± 0.4 µM
- IC50 ([7]; Mus musculus): 3.5 ± 0.4 µM
- IC50 ([8]; Mus musculus): 3.6 ± 1.2 µM
- IC50 [9, 21]: 7.7 ± 2.8 µM
- IC50 [10, 22]: 17.5 ± 3.7 µM
- induction of intracellular ROS (MFI normalized to untreated control) ([11]; 100 µM): 2.2 fold
- IC50 ([12]; Homo sapiens, CCRF-CEM): 2.3 ± 0.2 µM
- reduction in total BM viability ([13]; 25 µM, 12 h): 22–26%
- IC50 ([14]; Mus musculus): 2.8 ± 0.7 µM
- IC50 [15, 23]: 7 ± 1.8 µM
- IC50 [16, 24]: 13 ± 0.2 µM

Compound: C=C1C(=O)O[C@@H]2[C@H]3O[C@]3(C)CC/C=C(\CO)CC[C@@H]12 [MelB, Melampomagnolide B]
- Colonies (mean number ± S.D.) ([2]; 2.5 µM): 5.3 ± 1.6
- Colonies (mean number ± S.D.) [2, 20]: 0.1 ± 0.3
- IC50 [17]: 15 ± 4.9 µM
- IC50 ([3]; mean ± S.D.): 2.5 ± 1 µM
- IC50 ([4]; mean ± S.D.): 16.3 ± 6.8 µM
- IC50 ([6]; 48 hr treatment, mean ± S.D.): 6.8 ± 2.3 µM
- IC50 ([7]; mean ± S.D.): 2.1 ± 0.8 µM
- IC50 ([8]; mean ± S.D.): 2.9 ± 1 µM
- IC50 [9, 25]: 14.3 ± 5.9 µM
- IC50 [10, 26]: 9.5 ± 1.9 µM
- induction of intracellular ROS (MFI normalized to untreated control) ([11]; 25 µM): No observable induction of ROS
- induction of intracellular ROS (MFI normalized to untreated control) ([11]; 100 µM): No observable induction of ROS
- IC50 ([12]; mean ± S.D.): 5.5 ± 1.2 µM
- reduction in total BM viability ([13]; 25 µM, 12 h): 22–26%
- IC50 ([14]; mean ± S.D.): 2.2 ± 0.7 µM
- IC50 [15, 27]: 4.5 ± 1.9 µM
- IC50 [16, 28]: 7.5 ± 3 µM

Compound: C=C1C(=O)O[C@H]2[C@H]1CCC(C)=C1CC[C@@](C)(O)[C@@H]12 [Compound 1, Micheliolide]
- viability at 25 µM [1]: 1 to 10%
- Colonies (mean number ± S.D.) ([2]; 2.5 µM): 4.2 ± 2.5
- IC50 ([3]; Mus musculus): 8.8 ± 1.7 µM
- IC50 ([4]; Homo sapiens, U-87 MG): 17.8 ± 5 µM
- chromatographic logD [5]: 2.18
- IC50 ([6]; Homo sapiens, 48 h): 2.7 ± 0.4 µM
- IC50 ([7]; Mus musculus): 6.4 ± 1 µM
- IC50 ([8]; Mus musculus): 10 ± 0.4 µM
- IC50 [9, 21]: 14.8 ± 4 µM
- IC50 [10, 22]: 9.6 ± 1 µM
- induction of intracellular ROS (MFI normalized to untreated control) ([11]; 25 µM): 1.7 fold
- induction of intracellular ROS (MFI normalized to untreated control) ([11]; 100 µM): 2.9 fold
- IC50 ([12]; Homo sapiens, CCRF-CEM): 2.7 ± 1.1 µM
- reduction in total BM viability ([13]; 25 µM, 12 h): 22–26%
- IC50 ([14]; Mus musculus): 9.3 ± 1.5 µM
- IC50 [15, 23]: 8.5 ± 0.7 µM
- IC50 [16, 24]: 9.2 ± 2.2 µM

Compound: Nc1ccn([C@@H]2O[C@H](CO)[C@@H](O)[C@@H]2O)c(=O)n1 [AraC, cytarabine]
- Colonies (mean number ± S.D.) ([2]; 0.1 µM): 2.6 ± 1.0

Compound: COc1cccc2c1C(=O)c1c(O)c3c(c(O)c1C2=O)C[C@@](O)(C(=O)CO)C[C@@H]3O[C@H]1C[C@H](N)[C@H](O)[C@H](C)O1 [DOX, Doxorubicin]
- viability at 0.5 µM ([1]; read-out: viability of CD34+CD38− TEX cells): 6%
- Colonies (mean number ± S.D.) ([2]; 0.1 µM): 0.7 ± 1.3
- reduction in the primitive CD34+CD38− BM population viability [18]: 85%
- IC50 [19]: > 500 µM
- reduction in total BM viability ([13]; 0.5 µM, 12 hr): 56%

Compound: Nc1ccn([C@@H]2O[C@H](CO)[C@@H](O)C2(F)F)c(=O)n1 [gemcitabine]
- IC50 [19]: > 500 µM

Compound: OO [hydrogen peroxide]
- induction of intracellular ROS (MFI normalized to untreated control) ([11]; 100 µM): 3.1 fold

Compound: C=C1C(=O)OC2C1CCC(C)=CCCC1(C)OC21 (stereo not drawn) [Compound 2, cis-PTL]
- IC50 [17]: 9.4 ± 2.1 µM
- IC50 ([4]; mean ± S.D.): 9.1 ± 4.4 µM
- LogD7.4 ([5]; average of two measurements): 2.00
- IC50 [9, 25]: 6 ± 4.2 µM
- IC50 [10, 26]: 7.5 ± 0.8 µM
- IC50 ([12]; mean ± S.D.): 2.2 ± 1 µM
- IC50 [15, 27]: 3.3 ± 0.8 µM
- IC50 [16, 28]: 8 ± 1.1 µM
